The source made the active and inactive calls. The calls are words filed in the database; no cut-off is given here.
How the values were obtained:
HeLa [1] = test: Induction of autophagy in human HeLa cells assessed as decrease in p62 levels at IC50 after 24 to 48 hrs by immunoblot analysis; assay type: functional, cell-based
Method in brief: (§1)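 Cells seeded at 2.5 × 10^5/well, treated 24 h later at 1/2 IC50, IC50 and 2× IC50 (legend says 24 h, methods 48 h). Controls: MG132 4.76 μg/mL, BafA1 0.1 μg/mL, DMSO. Lysed in RIPA with protease inhibitors, BCA protein assay, 30 μg on 15% Tris/glycine SDS-PAGE. Blotted for LC3-I/II, p62 and polyubiquitinated proteins with HRP secondary and ECL detection.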

[2] = Cytotoxicity against human Caco2 cells assessed as decrease in cell viability after 48 hrs by MTT assay; assay type: functional, cell-based; conditions: Caco-2, 48 h
Method in brief: (§2)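 Cells kept in DMEM/F12 with 10% FBS, 2 mM glutamine, penicillin/streptomycin at 37 °C, 5% CO2; exponential-phase cells seeded at 1 × 10^4/well for 24 h. Treated at 0.2, 2 and 20 μg/mL for 48 h at 37 °C; vehicle controls = 100% viability. Formazan dissolved in DMSO, read at 570 nm (620 nm reference). IC50 by four-parameter logistic fit, ≥3 independent measurements, ±95% CI.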

[3] = Cytotoxicity against human U87MG cells assessed as decrease in cell viability after 48 hrs by MTT assay; assay type: functional, cell-based, U-87MG ATCC; conditions: U-87 MG; method in brief: as §2
MDA-MB-231 [4] = test: Induction of autophagy in human MDA-MB-231 cells assessed as conversion of LC3-1 to LC3-2 at IC50 to 2 times IC50 after 24 to 48 hrs by immunoblot analysis; assay type: functional, cell-based; method in brief: as §1
[5] = Cytotoxicity against human MCF7 cells assessed as decrease in cell viability after 48 hrs by MTT assay; assay type: functional, cell-based; conditions: MCF7, 48 h; method in brief: as §2
Homo sapiens [6] = species on record: Homo sapiens; test: Induction of autophagy in human 253JBV cells assessed as decrease in p62 levels at 2 times IC50 after 24 to 48 hrs by immunoblot analysis; assay type: functional, cell-based; method in brief: as §1
[7] = Cytotoxicity against HEK293 cells assessed as decrease in cell viability after 48 hrs by MTT assay; assay type: toxicity, cell-based; conditions: human; method in brief: as §2
Homo sapiens [8] = species on record: Homo sapiens; test: Induction of autophagy in human 253JBV cells assessed as decrease in polyubiquitinated protein levels at IC50 after 24 to 48 hrs by immunoblot analysis; assay type: functional, cell-based; method in brief: as §1
[9] = Cytotoxicity against human MDA-MB-231 cells assessed as decrease in cell viability after 48 hrs by MTT assay; assay type: functional, cell-based; conditions: MDA-MB-231, 48 h; method in brief: as §2
HeLa [10] = test: Induction of autophagy in human HeLa cells assessed as conversion of LC3-1 to LC3-2 at IC50 to 2 times IC50 after 24 to 48 hrs by immunoblot analysis; assay type: functional, cell-based; method in brief: as §1
Homo sapiens [11] = species on record: Homo sapiens; test: Induction of autophagy in human 253JBV cells assessed as conversion of LC3-1 to LC3-2 at IC50 to 2 times IC50 after 24 to 48 hrs by immunoblot analysis; assay type: functional, cell-based; method in brief: as §1
[12] = Cytotoxicity against human MPanc96 cells assessed as decrease in cell viability after 48 hrs by MTT assay; assay type: functional, cell-based; conditions: MPANC96, 48 h; method in brief: as §2
Homo sapiens [13] = species on record: Homo sapiens; test: Induction of autophagy in human 253JBV cells assessed as vacuole formation at 20 ug/ml after 48 hrs by microscopy; assay type: functional, cell-based
Method in brief: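 Bladder cells grown 48 h untreated or with 20 μg/mL test agent, then inspected for morphology and vacuoles by inverted light microscopy against the control group.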

MDA-MB-231 [14] = test: Induction of autophagy in human MDA-MB-231 cells assessed as decrease in p62 levels at 2 times IC50 after 24 to 48 hrs by immunoblot analysis; assay type: functional, cell-based; method in brief: as §1
MDA-MB-231 [15] = test: Induction of autophagy in human MDA-MB-231 cells assessed as decrease in polyubiquitinated protein levels at IC50 to 2 times IC50 after 24 to 48 hrs by immunoblot analysis; assay type: functional, cell-based; method in brief: as §1
[16] = Cytotoxicity against human A549 cells assessed as decrease in cell viability after 48 hrs by MTT assay; assay type: functional, cell-based; conditions: A549, 48 h; method in brief: as §2
[17] = Cytotoxicity against human PC3 cells assessed as decrease in cell viability after 48 hrs by MTT assay; assay type: functional, cell-based; conditions: PC-3, 48 h; method in brief: as §2
[18] = Cytotoxicity against human HeLa cells assessed as decrease in cell viability after 48 hrs by MTT assay; assay type: functional, cell-based; method in brief: as §2
HeLa [19] = test: Induction of autophagy in human HeLa cells assessed as decrease in p62 levels at IC50 after 24 to 48 hrs by immunoblot analysis
[20] = Cytotoxicity against human 253JBV cells assessed as decrease in cell viability after 48 hrs by MTT assay; assay type: functional, cell-based; method in brief: as §2

C/C(=C\CC/C(C)=C/Cc1cc(C(=O)O)ccc1N)CC/C=C(\C)CC/C=C(\C)CCC(=O)O
Activity (HeLa [1]): Active | IC50 [2]: 25.9 µM | IC50 [3]: > 42.8 µM | Activity (MDA-MB-231 [4]): Active | IC50 [5]: > 42.8 µM | Activity (Homo sapiens [6]): Active | IC50 at 48 h [7]: 6.45 µM | Activity (Homo sapiens [8]): Active | IC50 [9]: 12.9 µM | Activity (HeLa [10]): Active | Activity (Homo sapiens [11]): Active | IC50 [12]: 36.4 µM | Activity (Homo sapiens [13]): Active | Activity (MDA-MB-231 [14]): Active | Activity (MDA-MB-231 [15]): Active | IC50 [16]: 25.8 µM | IC50 [17]: 42.3 µM | IC50 [18]: 18.2 µM | Activity (HeLa [19]): Active | IC50 [20]: 36.5 µM

C=C1C(=O)O[C@@H]2C3O[C@]3(C)CC/C=C(\C)CC[C@@H]12 (stereo not given in full)
IC50 [2]: 23.4 µM | IC50 [3]: 4.86 µM | IC50 [5]: 27.7 µM | IC50 at 48 h [7]: 3.1 µM | IC50 [9]: 4.36 µM | IC50 [12]: 20.3 µM | IC50 [16]: 22 µM | IC50 [17]: 13 µM | IC50 [18]: 23.1 µM | IC50 [20]: 25.3 µM
